Publication PMC8343189 (Acta Pharmaceutica Sinica. B, 2020)

Assays:
ANO2 = biological target: T1, ANO2 (Homo sapiens, UniProt Q9NQ90); test: ANO2 whole-cell patch clamp in HEK293 cells transiently expressing ANO2; assay type: cell-based; details: 30 μmol/L
T1 sequence (Q9NQ90 1-998): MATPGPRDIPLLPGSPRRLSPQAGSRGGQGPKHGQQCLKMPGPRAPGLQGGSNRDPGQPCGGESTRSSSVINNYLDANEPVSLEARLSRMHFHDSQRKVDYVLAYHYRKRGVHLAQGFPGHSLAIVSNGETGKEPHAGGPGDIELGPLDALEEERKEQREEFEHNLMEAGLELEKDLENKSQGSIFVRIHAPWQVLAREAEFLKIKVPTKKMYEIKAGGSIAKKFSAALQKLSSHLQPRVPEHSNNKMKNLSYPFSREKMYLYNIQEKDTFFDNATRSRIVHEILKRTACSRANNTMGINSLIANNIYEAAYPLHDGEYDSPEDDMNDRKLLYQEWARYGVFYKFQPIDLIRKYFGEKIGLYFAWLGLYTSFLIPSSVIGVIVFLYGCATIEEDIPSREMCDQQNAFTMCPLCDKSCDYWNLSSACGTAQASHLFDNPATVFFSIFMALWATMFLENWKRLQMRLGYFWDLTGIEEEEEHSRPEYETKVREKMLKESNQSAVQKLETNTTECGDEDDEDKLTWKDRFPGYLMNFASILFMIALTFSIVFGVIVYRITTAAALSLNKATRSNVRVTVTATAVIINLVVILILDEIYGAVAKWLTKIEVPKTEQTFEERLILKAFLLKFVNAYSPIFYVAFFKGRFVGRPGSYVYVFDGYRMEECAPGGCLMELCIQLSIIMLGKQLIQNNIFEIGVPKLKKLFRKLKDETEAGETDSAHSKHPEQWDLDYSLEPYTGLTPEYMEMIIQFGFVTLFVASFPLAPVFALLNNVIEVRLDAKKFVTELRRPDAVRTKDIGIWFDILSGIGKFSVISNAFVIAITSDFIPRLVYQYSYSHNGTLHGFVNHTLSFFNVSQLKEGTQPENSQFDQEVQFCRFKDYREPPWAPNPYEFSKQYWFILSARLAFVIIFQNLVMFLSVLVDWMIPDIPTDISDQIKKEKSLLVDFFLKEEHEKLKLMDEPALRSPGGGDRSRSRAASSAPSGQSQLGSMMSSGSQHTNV
In short: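 HEK293 cells transiently transfected with the ANO2 gene; whole-cell patch clamp at room temperature, pipette solution at pCa2+ 6.0. Cells held at −40 mV, stepped from […] in +20 mV increments for 500 ms, then repolarized to −80 mV for 250 ms, every 15 s. Currents recorded before and after 30 μmol/L test compound; an ANO1-selective inhibitor and a pan-inhibitor served as controls.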

SD rats [1] = test: Formalin test on rat; assay type: in vivo
In short: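 30 min later, 50 μL 5% formalin injected into the left paw; controls received saline. Foot lifts counted over phase 1 (0–10 min) and phase 2 (10–60 min). Mean ± SD; ANOVA vs vehicle.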

SD rats [2] = test: Chronic constriction injury model; assay type: in vivo; details: 40 mg/kg i.g., rat CCI, Electronic Von Frey, vehicle 11.5
[3] = Stability under different pH conditions; assay type: physicochemical; details: 37 °C, 100 μmol/L, mean ± SD, n = 3
In short: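 Test compound diluted to 100 μmol/L in phosphate buffers at pH 1.0, 4.0, 6.8, 7.4 and 9.0 and held in a 37 °C water bath. HPLC−UV peak area measured at 0, 2 and 5 h; residual expressed relative to the 0 h peak area.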

[4] = tested on: intracellular Ca^2+ concentration; test: Intracellular Ca^2+ fluorescence; assay type: cell-based; details: 30 μmol/L compound, 200 μmol/L ATP, Cal520, control 2.3 folds
CHO cells = test: SRB proliferative cytotoxicity in CHO cells; assay type: cell-based, Chinese Hamster; details: 1 and 3 μmol/L, 72 h
In short: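 CHO cells in DMEM with 10% FBS, seeded overnight, then exposed to test compound or DMSO vehicle for 72 h. Cells fixed with 10% TCA for 1 h at 4 °C and stained with 0.4% SRB in 1% acetic acid for 15 min in the dark. Washed with acetic acid, dye dissolved in 10 mmol/L Tris-base, absorbance read at 540 nm. n = 3, mean ± SEM, t-test vs DMSO control.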

ANO1 [5] = biological target: T2, ANO1 (Homo sapiens, UniProt Q5XXA6, DEL476-501); test: ANO1 whole-cell patch clamp in ANO1-overexpressing FRT cells; assay type: cell-based; details: 30 μmol/L, ANO1 activated by 1 μmol/L intracellular Ca^2+
T2 sequence (Q5XXA6 with tags, fused parts or gaps isoform Q5XXA6-5 DEL539-564): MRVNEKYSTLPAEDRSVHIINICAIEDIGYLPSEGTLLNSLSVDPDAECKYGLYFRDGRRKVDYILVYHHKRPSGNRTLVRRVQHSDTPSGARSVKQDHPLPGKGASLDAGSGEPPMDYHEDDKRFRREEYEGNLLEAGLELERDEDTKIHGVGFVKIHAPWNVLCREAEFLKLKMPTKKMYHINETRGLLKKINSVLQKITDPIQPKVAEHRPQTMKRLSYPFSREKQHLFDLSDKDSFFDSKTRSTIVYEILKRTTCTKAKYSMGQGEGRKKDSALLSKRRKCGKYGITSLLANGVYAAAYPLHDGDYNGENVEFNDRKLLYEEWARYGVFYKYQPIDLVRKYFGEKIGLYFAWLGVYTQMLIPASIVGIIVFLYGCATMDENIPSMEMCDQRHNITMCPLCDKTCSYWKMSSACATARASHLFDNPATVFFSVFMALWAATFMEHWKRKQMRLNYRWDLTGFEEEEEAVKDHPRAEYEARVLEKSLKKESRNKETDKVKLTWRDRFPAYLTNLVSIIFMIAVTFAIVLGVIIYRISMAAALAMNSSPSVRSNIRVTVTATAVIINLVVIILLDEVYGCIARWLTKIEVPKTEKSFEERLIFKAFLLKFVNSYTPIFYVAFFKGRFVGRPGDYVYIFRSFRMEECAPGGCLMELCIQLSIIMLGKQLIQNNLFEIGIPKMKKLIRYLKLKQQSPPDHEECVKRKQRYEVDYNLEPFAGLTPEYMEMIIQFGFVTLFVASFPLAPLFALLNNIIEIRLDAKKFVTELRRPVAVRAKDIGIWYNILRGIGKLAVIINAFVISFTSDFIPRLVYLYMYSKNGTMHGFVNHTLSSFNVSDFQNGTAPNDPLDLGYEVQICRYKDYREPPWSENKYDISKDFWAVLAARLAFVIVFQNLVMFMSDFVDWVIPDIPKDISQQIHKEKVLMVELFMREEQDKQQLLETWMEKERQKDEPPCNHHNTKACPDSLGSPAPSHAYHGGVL

MDCK cells permeability = assay type: in vitro ADME, canine; details: dog, MDCK
In short: (§1)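 Transwell with a resistance-stable MDCK monolayer; compound added to the upper chamber, HBSS in the lower chamber. Incubated 120 min at 37 °C, 5% CO2. Lower-chamber concentration measured by LC−MS. Papp derived from amount transported per time, membrane area and initial upper-chamber concentration. Mean ± SD, n = 3.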

MDCK cells = MDCK cells permeability; assay type: in vitro ADME, canine; details: oral bioavailability prediction from MDCK permeability
In short: as §1

ANO1 [6] = biological target: T2, ANO1; test: YFP fluorescence quenching assay in ANO1-overexpressing FRT cell line; assay type: cell-based
C57BL/6 male mice = test: Acute toxicity in mice, i.g.; assay type: in vivo
In short: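 Male C57BL/6 mice, 6–8 weeks, 18–22 g, 7 per group, received a single intragastric dose of 1000 mg/kg. Vehicle was 5% DMSO + 10% […] + 85% saline (v/v), adjusted to pH 8.0 with NaOH. Survival was monitored daily for 3 days.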

Question: With `O=C(O)c1c(-c2ccc(Cl)cc2)csc1NC(=O)c1cccc2ccccc12` [Compound 42, 2-(1-Naphthamido)-4-(4-chlorophenyl) thiophene-3-carboxylic acid] as the compound, how does the “effect on ANO2 induced CaCC current” value (ANO2; HEK293 cells expressing ANO2) read?
Answer: little effect

Question: What about the ANO1/ANO2 selectivity (ANO2; compared with Ani9 and CaCCinh-A01) of the same compound?
Answer: slightly weaker than that of Ani9 but much higher than that of CaCCinh-A01

Question: What about the “analgesic effect in phase 2 compared with vehicle” value (SD rats [1]; 80 mg/kg i.g., phase 2) of the same compound?
Answer: significant analgesic effect

Question: What about the “number of foot lifts, phase 2” value (SD rats [1]; 80 mg/kg i.g., phase 2, vehicle 121 foot lifts) of the same compound?
Answer: 70 foot lifts

Question: And the “effect on number of foot lifts, phase 1” value (SD rats [1]; i.g., compared with the vehicle group, phase 1)?
Answer: not phase 1

Question: And the “PTI, pain threshold rate change (%) of 1 h compared to 0 h” value (SD rats [2])?
Answer: 45.2%

Question: What about the “5 h residual compound under different pH (%) pH 1.0” value ([3]; pH 1.0, 5 h) of the same compound?
Answer: 99.0 ± 4.6%

Question: And the “5 h residual compound under different pH (%) pH 4.0” value ([3]; pH 4.0, 5 h)?
Answer: 99.4 ± 4.4%

Question: And the “5 h residual compound under different pH (%) pH 6.8” value ([3]; pH 6.8, 5 h)?
Answer: 99.2 ± 4.9%

Question: And the “5 h residual compound under different pH (%) pH 7.4” value ([3]; pH 7.4, 5 h)?
Answer: 99.4 ± 3.5%

Question: What about the “5 h residual compound under different pH (%) pH 9.0” value ([3]; pH 9.0, 5 h) of the same compound?
Answer: 99.5 ± 0.9%

Question: What about the “maximum relative fluorescence units (RFU) vs initial value (Ca^2+ influx)” value [4] of the same compound?
Answer: 1.9 folds

Question: And the “effect on CHO cell proliferation” value (CHO cells)?
Answer: weak effect

Question: And the CaCC current (ANO1 [5])?
Answer: significantly suppressed the CaCC current

Question: What about the Papp at 120 min (MDCK cells permeability) of the same compound?
Answer: 138 nm/s

Question: What about the “F prediction (%)” value (MDCK cells) of the same compound?
Answer: >70%

Question: What about the IC50 (ANO1 [6]) of the same compound?
Answer: 0.79 µM

Question: And the “survival and acute toxic response” value (C57BL/6 male mice; 1000 mg/kg i.g., 72 h, C57BL/6 male mice)?
Answer: All mice survived and no intense acute toxic response

Question: What about the safe dose (C57BL/6 male mice; i.g. administration, mice) of the same compound?
Answer: ≤ 1000 mg/kg
